Data from the RNAGym collection of RNA variant scans (doi:10.1126/science.aae0568).
Fewer inactive variants are shown than the library holds.

B1: tRNA (parent)
chain: GUUCCGUUGGCGUAAUGGUAACGCGUCUCCCUCCUAAGGAGAAGACUGCGGGUUCGAGUCCCGUACGGAACG

Variants of: B1
Experiment: yeast fitness relative to wild type (ratio to wild type); higher = fitter; tRNA-Arg(CCU), competitive growth, 37 C, YPD
Summary of the method: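 Changes in genotype frequencies gave Darwinian fitness relative to wild type. Frequencies were read by 100-nucleotide paired-end sequencing of gene amplicons before and after pooled Saccharomyces cerevisiae strains, carrying tRNA-Arg(CCU) gene variants at the native locus, were competed in YPD at 37°C for 24 hours in six replicates. A genotype was kept only with ≥ 100 starting reads, and estimates < 0.5 were set to 0.5.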

Variant	yeast fitness
G12C U26A G48A G56C	≤ 0.5
G12C C34A G58C A65U A69C	≤ 0.5
G12C G17A A20U C34A A42C G48A C62U	≤ 0.5
U13A C22G G25C C27U C30G A57C A69U	≤ 0.5
G12C C60U A70C	≤ 0.5
G12A A21C U59A G67A	≤ 0.5
G12A C24A A36U C61U	0.618
G12C U59C C60A	≤ 0.5
U13A A45C C49A A65U	≤ 0.5
G12A U28G C30G C49U U64C	≤ 0.5
U13A A69C	0.988
G12C A14U C29U	≤ 0.5
G12A G18C A42U A70G	0.598
G12A C24A U26A C31A G67A	≤ 0.5
G12C C30U A70U	≤ 0.5
G12C C55U C61G	≤ 0.5
U13A A15G G48A G63A A65C	≤ 0.5
U13A C27G A45G U64A	0.62
G12U G39A C66G	≤ 0.5
G12C C27G G56C	≤ 0.5
U13A	0.993

Variant	yeast fitness
U13A A15C C33G C49U A69C	≤ 0.5
U13A G18C A20C C24U C30U A40C G68C	≤ 0.5
G12C A43G C61U	≤ 0.5
G12A C24A A36U A65U	≤ 0.5
G12C G17A C34G A40U A42U G67C	≤ 0.5
C11U U35A G38A C61G	0.565
G12C A15U C24A G48C C61U	≤ 0.5
G12A A14C C34G	≤ 0.5
U13A U54C	0.934
G12C C55G	0.608
G12U A15G A20C C24G	≤ 0.5
C11U U28G	0.792
G12C C33A	0.682
G12A C29G U35G C61U	≤ 0.5
G12A C27A G67C	0.548
U13A C22G C27G C31G C61G A69U	≤ 0.5
G12A U13C U16A U19G G23A G58A G68A	≤ 0.5
G12C G25C C66G	≤ 0.5
C11U U28G G51C U64A C66U A69C	≤ 0.5
G12C G25C C60A A69U	≤ 0.5
U13A C33G U54A U59A G67A	0.504

Variant	yeast fitness
G12A C34G A37G G38A G50A	≤ 0.5
G12C U19A C27G C62A	≤ 0.5
G12A A20C C49G	0.539
G12U A57C	≤ 0.5
G12C A40C A42U C49G C66G	≤ 0.5
G12A G39C	0.896
U13A U28C G41A G44A A70U	≤ 0.5
G12C U47G C49A A69U	≤ 0.5
U13A C27U	0.984
C11U U28C C29G G67A	≤ 0.5
G12C U32G C33G U47C A57C	≤ 0.5
G12A U35A G58A	0.524
U13A A15U C24U A37U G67C	0.591
G12A G38C C49U C62U A69U	0.973
G12A A21C A70U	0.563
G12C C24U U64G	≤ 0.5
U13A U28C	0.992
G12A C33G A36C G44A	≤ 0.5
G12A A14C C31U	≤ 0.5
G12C C30A G48A C55G	0.607
G12A C29A A42U A45U C61G	≤ 0.5

Variant	yeast fitness
G12C C22G C55U	0.581
U13A G23C C27G C49U U53C C61A G68A	≤ 0.5
G12A C27G C34U A43C A57U G58A C62G	≤ 0.5
U13A G38A C49G G50C A70G	≤ 0.5
G12A G48C	0.754
U13A G23C C27G U53C C61A	0.509
G12A C46U G51A C66U	0.615
G12C U47A A70G	0.554
U13A A40U C55U	0.681
G12C A42G A70U	0.592
G12C G18C A45G	≤ 0.5
G12A C46A U47A	0.75
G12C G23C A45U	0.609
G12A A14U C30U	≤ 0.5
C11U U28C U32G	0.569
G12A A14G A21G C24G U28G	0.674
G12A G41C A45C G68A	≤ 0.5
G12A G17A U26G C33A A37U A45U	≤ 0.5
C11U U35A G38A C55G	≤ 0.5
U13A U19C A20U C29G C33G A37G C49U C66U	0.601
